# Data reported in ChEMBL document CHEMBL1131623, “Newly synthesized L-enantiomers of 3'-fluoro-modified beta-2'-deoxyribonucleoside 5'-triphosphates inhibit hepatitis B DNA polymerases but not the five cellular DNA polymerases alpha, beta, gamma, delta, and epsilon nor HIV-1 reverse transcriptase” (J Med Chem, 1998).
# Tests used:
# [1] = Compound was evaluated for the inhibition of cellular DNA polymerase (delta)
# Summary of the method: (§1)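 Calf thymus pols δ and ε (0.05 unit), 30 min at 37 °C, in 50 mM Bis-Tris pH 6.5, 6 mM MgCl2, 1 mM DTT, 250 μg/mL BSA. Templates were 3.5 μM poly(dA)·oligo(dT)15 with 10 μM [3H]TTP, or activated DNA with [3H]dCTP for dCTP analogues. δ assays also received recombinant PCNA at 10 μg/mL.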
# Hepatitis B virus = test: Compound was evaluated for 50% inhibition of HBV polymerases (Hepatitis B virus); assay type: functional, organism-based
# Summary of the method: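 Endogenous polymerase in virions pelleted from HBV- or DHBV-positive sera, resuspended in PBS and lysed with 2-mercaptoethanol/Nonidet P-40. Run 60 min at 37 °C in 50 mM Tris-HCl pH 8.1, 60 mM KCl, 40 mM MgCl2. Substrates were 100 μM each of the three unlabeled dNTPs plus 0.4 μM [3H]TTP or [3H]dCTP, chosen by analogue type.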
# [2] = biological target: Human immunodeficiency virus type 1 reverse transcriptase (Human immunodeficiency virus 1, UniProt Q72547); test: Compound was evaluated for 50% inhibition of HIV-RT (HIV reverse transcriptase)
# DNA polymerase beta = DNA polymerase beta (Homo sapiens, UniProt P06746); test: Compound was evaluated for the inhibition of cellular DNA polymerase (beta)
# Summary of the method: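 HeLa-derived pol β (0.25 unit), 15 min at 37 °C, in 50 mM Tris-HCl pH 8.7, 100 mM KCl, 10 mM MgCl2, 1 mM DTT, 0.4 mg/mL BSA. TTP analogues were tested on poly(dA)·oligo(dT)15 with [3H]TTP. dCTP analogues used activated DNA, [3H]dCTP and the other three dNTPs. Read-out was [3H] incorporation.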
# [3] = biological target: T1, DNA polymerase subunit gamma-1 (Homo sapiens, UniProt P54098); test: Compound was evaluated for the inhibition of cellular DNA polymerase (gamma)
# T1 sequence (P54098 whole entry): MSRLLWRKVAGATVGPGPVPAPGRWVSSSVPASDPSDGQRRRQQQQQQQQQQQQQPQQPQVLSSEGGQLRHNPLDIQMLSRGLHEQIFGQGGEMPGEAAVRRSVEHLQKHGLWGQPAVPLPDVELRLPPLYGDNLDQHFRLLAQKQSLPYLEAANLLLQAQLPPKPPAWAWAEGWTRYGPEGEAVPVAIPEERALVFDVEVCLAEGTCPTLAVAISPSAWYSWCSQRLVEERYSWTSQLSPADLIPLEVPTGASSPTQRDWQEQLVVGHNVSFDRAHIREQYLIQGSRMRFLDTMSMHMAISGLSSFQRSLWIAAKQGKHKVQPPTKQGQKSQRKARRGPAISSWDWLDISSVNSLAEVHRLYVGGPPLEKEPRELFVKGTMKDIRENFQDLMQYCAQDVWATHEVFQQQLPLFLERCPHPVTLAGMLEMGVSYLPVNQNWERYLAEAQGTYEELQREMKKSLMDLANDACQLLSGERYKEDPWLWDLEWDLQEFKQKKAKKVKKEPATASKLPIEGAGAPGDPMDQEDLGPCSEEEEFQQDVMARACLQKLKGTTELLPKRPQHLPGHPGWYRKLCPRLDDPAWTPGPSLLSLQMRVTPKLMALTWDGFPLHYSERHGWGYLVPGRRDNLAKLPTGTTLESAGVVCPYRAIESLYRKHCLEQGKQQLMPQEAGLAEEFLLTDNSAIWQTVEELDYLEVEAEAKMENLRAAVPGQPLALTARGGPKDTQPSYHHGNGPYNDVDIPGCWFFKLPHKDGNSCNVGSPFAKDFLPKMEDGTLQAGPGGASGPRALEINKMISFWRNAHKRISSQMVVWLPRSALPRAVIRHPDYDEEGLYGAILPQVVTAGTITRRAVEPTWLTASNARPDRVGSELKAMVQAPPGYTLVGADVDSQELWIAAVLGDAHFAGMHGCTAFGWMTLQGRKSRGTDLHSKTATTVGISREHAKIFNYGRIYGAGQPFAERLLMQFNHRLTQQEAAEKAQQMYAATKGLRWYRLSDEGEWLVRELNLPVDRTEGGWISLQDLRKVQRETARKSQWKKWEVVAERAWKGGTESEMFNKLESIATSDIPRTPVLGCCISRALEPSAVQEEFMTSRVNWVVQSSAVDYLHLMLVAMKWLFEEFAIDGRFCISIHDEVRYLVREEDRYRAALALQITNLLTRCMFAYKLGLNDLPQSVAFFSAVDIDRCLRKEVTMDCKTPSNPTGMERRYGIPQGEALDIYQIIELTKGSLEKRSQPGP
# Nucleic Acid = test: Compound was evaluated for the inhibition of cellular DNA polymerase (epsilon); assay type: nucleic-acid assay; details: Bos taurus; summary of the method: as §1
# [4] = biological target: T2, DNA polymerase alpha catalytic subunit (Homo sapiens, UniProt P09884); test: Compound was evaluated for the inhibition of cellular DNA polymerase (alpha)
# T2 sequence (P09884 whole entry): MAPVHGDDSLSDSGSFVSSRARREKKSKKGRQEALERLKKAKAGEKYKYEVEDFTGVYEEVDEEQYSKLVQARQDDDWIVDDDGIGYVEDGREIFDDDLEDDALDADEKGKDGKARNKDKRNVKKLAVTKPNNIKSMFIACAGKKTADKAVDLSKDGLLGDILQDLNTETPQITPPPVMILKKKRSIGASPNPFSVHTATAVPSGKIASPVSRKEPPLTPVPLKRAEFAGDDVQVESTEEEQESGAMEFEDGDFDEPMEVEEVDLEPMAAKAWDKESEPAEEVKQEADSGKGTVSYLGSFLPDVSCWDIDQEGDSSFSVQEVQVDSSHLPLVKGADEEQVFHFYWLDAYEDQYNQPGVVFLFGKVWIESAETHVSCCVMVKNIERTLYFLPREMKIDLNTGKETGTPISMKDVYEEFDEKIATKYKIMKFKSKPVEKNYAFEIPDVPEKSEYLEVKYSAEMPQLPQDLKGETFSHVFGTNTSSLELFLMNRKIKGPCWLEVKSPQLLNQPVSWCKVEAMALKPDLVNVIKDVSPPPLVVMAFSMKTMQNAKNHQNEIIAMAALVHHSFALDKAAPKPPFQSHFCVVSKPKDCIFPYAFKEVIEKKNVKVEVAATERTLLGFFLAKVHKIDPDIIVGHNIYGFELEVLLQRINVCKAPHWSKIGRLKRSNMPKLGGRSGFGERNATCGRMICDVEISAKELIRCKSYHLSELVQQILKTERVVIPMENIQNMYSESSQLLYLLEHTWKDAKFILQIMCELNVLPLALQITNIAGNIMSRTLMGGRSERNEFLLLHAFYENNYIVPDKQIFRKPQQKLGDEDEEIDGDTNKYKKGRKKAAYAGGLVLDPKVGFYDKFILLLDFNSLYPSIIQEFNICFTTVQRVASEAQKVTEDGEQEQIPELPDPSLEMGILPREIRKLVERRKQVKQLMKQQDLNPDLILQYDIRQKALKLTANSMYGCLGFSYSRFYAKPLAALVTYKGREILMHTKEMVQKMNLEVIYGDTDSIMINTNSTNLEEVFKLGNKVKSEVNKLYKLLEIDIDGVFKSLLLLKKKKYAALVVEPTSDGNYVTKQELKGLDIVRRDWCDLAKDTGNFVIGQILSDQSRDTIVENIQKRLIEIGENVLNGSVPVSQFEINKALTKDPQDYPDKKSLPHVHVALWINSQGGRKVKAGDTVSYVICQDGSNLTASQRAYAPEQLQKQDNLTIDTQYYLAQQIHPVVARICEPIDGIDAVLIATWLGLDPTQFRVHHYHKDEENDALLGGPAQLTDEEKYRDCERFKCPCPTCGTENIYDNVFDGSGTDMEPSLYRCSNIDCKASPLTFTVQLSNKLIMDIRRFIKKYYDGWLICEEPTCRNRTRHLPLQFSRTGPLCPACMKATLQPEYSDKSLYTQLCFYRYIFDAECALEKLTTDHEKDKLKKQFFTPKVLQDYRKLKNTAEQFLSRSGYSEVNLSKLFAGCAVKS
IC50 [1] [µM],IC50 (Hepatitis B virus) [nM],IC50 [2] [nM],IC50 (DNA polymerase beta) [nM],IC50 [3] [nM],IC50 (Hepatitis B virus; Hepatitis B virus) [nM],IC50 (Nucleic Acid) [µM],IC50 [4] [µM],SMILES
> 100,500,500,1000,2000,–,–,–,Nc1ccn([C@@H]2C[C@@H](F)[C@H](COP(=O)(O)OP(=O)(O)OP(=O)(O)O)O2)c(=O)n1 (stereo in doubt)
> 200,–,100000,> 200000,> 100000,250,> 100,–,Cc1cn([C@@H]2C[C@@H](F)[C@H](COP(=O)(O)OP(=O)(O)OP(=O)(O)O)O2)c(=O)[nH]c1=O (stereo in doubt; 16)
> 200,35000,> 200000,> 100000,> 100000,–,–,–,O=c1ccn([C@@H]2C[C@@H](F)[C@H](COP(=O)(O)OP(=O)(O)OP(=O)(O)O)O2)c(=O)[nH]1 (stereo in doubt; 17)
100,30,600,1000,500,–,> 100,> 200,Cc1cn([C@@H]2C[C@@H](F)[C@H](COP(=O)(O)OP(=O)(O)OP(=O)(O)O)O2)c(=O)nc1N (stereo in doubt)
> 200,1900,> 100000,> 200000,> 50000,–,–,> 200,Cc1cn([C@@H]2C[C@@H](F)[C@H](COP(=O)(O)OP(=O)(O)OP(=O)(O)O)O2)c(=O)nc1N (stereo in doubt; 19)
–,150,50,2200,1500,–,–,–,Cc1cn([C@@H]2C[C@@H](F)[C@H](COP(=O)(O)OP(=O)(O)OP(=O)(O)O)O2)c(=O)[nH]c1=O (stereo in doubt)
> 200,7000,> 100000,> 100000,> 50000,–,> 100,–,Nc1ccn([C@@H]2C[C@@H](F)[C@H](COP(=O)(O)OP(=O)(O)OP(=O)(O)O)O2)c(=O)n1 (stereo in doubt; 18)
> 100,–,70,3000,3500,25000,> 100,–,O=c1ccn([C@@H]2C[C@@H](F)[C@H](COP(=O)(O)OP(=O)(O)OP(=O)(O)O)O2)c(=O)[nH]1 (stereo in doubt)
